Columns and labels:
[1] = biological target: T1, Metabotropic glutamate receptor 4 (Homo sapiens, UniProt Q14833); assay: Agonistic activity at Metabotropic glutamate receptor 4 expressed in mammalian cells by GTPgammaS binding assay; assay type: cell-based
In short: (§1)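 [35S]-GTPγS binding to membranes prepared from CHO cells expressing human mGlu4a. Stimulation is normalised to that given by 1 mM L-Glu. Points are mean ± SEM of three determinations from one experiment.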

[2] = biological target: T1, Metabotropic glutamate receptor 4; assay: Agonistic activity on Human mGlu4a receptor expressed in recombinant mammalian cells by GTPgammaS binding assay; Partial agonist; assay type: cell-based; in short: as §1
[3] = biological target: T1, Metabotropic glutamate receptor 4; assay: Inhibition of forskolin-stimulated cAMP accumulation in CHO cells expressing hmGlu4a; assay type: functional, cell-based
[4] = biological target: T2, Metabotropic glutamate receptor 2 (Homo sapiens, UniProt Q14416); assay: Inhibitory concentration on Human mGlu2 receptor expressed in recombinant mammalian cells by GTPgammaS binding assay; assay type: cell-based
T2 sequence (Q14416 whole entry): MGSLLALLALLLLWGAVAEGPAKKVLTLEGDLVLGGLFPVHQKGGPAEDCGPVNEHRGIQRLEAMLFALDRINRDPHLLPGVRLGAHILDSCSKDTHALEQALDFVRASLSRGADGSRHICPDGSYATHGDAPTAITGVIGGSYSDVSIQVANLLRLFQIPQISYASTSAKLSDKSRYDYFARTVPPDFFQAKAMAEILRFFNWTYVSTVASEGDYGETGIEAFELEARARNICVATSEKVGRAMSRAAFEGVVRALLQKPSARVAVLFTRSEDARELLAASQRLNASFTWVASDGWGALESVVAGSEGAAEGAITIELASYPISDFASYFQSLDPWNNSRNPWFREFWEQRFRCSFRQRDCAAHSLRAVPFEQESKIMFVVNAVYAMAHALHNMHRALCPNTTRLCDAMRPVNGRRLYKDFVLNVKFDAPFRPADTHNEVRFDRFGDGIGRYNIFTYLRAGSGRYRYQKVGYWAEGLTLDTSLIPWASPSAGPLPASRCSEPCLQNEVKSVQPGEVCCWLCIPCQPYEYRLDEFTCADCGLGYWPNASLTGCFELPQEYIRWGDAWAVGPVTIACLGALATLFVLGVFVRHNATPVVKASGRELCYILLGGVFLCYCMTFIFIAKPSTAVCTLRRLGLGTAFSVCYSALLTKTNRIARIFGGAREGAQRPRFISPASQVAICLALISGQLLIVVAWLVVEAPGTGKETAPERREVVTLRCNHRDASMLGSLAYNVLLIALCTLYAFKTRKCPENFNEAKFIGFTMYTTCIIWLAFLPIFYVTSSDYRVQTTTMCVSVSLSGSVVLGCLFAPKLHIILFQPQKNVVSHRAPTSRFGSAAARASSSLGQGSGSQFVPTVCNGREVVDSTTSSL
In short: (§2)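 [35S]-GTPγS binding assay in a CHO cell line expressing human mGlu2.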

[5] = biological target: T1, Metabotropic glutamate receptor 4; assay: Inhibitory concentration on Human mGlu4 receptor expressed in recombinant mammalian cells by GTPgammaS binding assay; assay type: cell-based
[6] = biological target: T2, Metabotropic glutamate receptor 2; assay: Agonistic activity on Human mGlu2 receptor expressed in recombinant mammalian cells by GTPgammaS binding assay; assay type: cell-based; in short: as §2
[7] = biological target: T2, Metabotropic glutamate receptor 2; assay: Inhibitory concentration on Human Metabotropic glutamate receptor 2 expressed in recombinant mammalian cells by GTPgammaS binding assay; assay type: cell-based; in short: as §2
[8] = biological target: T1, Metabotropic glutamate receptor 4; assay: Agonistic activity on Human mGlu4a receptor expressed in recombinant mammalian cells by GTPgammaS binding assay; assay type: cell-based; in short: as §1
[9] = biological target: T1, Metabotropic glutamate receptor 4; assay: Inhibition of forskolin-stimulated cAMP accumulation in CHO cells expressing hmGlu4a; No full inhibition; assay type: functional, cell-based
[10] = biological target: T2, Metabotropic glutamate receptor 2; assay: Agonistic activity on Human Metabotropic glutamate receptor 2 expressed in recombinant mammalian cells by GTPgammaS binding assay; assay type: cell-based; in short: as §2

T1 sequence (Q14833 whole entry): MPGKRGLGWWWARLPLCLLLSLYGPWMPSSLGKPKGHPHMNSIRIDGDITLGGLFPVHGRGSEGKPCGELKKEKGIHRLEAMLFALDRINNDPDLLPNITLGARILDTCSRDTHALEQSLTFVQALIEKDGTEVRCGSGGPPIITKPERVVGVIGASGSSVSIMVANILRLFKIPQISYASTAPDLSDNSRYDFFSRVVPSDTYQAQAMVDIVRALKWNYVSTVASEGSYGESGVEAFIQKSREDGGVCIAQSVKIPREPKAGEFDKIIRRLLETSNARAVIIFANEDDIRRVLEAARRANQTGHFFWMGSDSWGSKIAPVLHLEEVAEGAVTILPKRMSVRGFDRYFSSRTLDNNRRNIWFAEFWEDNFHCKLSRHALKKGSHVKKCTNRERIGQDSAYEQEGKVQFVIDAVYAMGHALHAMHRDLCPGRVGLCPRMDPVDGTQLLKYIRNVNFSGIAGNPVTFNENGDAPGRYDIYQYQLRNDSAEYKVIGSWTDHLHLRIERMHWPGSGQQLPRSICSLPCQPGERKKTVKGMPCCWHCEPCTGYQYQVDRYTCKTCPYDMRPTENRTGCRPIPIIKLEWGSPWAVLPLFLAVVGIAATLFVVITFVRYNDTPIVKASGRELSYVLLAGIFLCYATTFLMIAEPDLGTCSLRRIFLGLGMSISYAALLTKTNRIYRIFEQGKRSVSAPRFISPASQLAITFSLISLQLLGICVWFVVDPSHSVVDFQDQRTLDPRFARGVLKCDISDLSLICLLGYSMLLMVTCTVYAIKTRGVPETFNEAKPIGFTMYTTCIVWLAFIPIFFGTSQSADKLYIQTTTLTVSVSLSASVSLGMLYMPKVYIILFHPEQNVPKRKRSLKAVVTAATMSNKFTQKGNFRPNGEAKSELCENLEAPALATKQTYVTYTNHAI

SMILES: N[C@@]1(C(=O)O)CC[C@H](P(=O)(O)O)C1
- EC50 [1]: 86 µM

SMILES: N[C@]1(C(=O)O)C[C@@H]1CP(=O)(O)O
- EC50 [1]: 0.58 µM

SMILES: NC1(C(=O)O)C=C(P(=O)(O)O)CC1 (stereo unspecified)
- EC50 [2]: > 30 µM
- EC50 [3]: > 30 µM
- IC50 [3]: > 100 µM
- IC50 [4]: > 200 µM
- IC50 [5]: > 100 µM
- EC50 [6]: > 300 µM

SMILES: N[C@]1(C(=O)O)C[C@H]1CP(=O)(O)O
- EC50 [1]: 7.9 µM

SMILES: NC1(C(=O)O)CC=C(P(=O)(O)O)C1 (stereo unspecified)
- IC50 [7]: > 300 µM
- EC50 [8]: 17 µM
- IC50 [3]: > 100 µM
- EC50 [9]: ~30 µM
- IC50 [5]: > 100 µM
- EC50 [10]: > 300 µM

SMILES: N[C@@H](CCP(=O)(O)O)C(=O)O
- EC50 [1]: 0.5 µM

SMILES: NC(C(=O)O)c1ccc(P(=O)(O)O)cc1 (stereo unspecified)
- EC50 [1]: 4.7 µM

SMILES: NC1(C(=O)O)C[C@@H](C(=O)O)[C@H](C(=O)O)C1
- EC50 [1]: 9 µM

SMILES: N[C@@]1(C(=O)O)C[C@H](C(=O)O)[C@H](C(=O)O)C1
- EC50 [1]: 7 µM

SMILES: N[C@@H](COP(=O)(O)O)C(=O)O [DEXFOSFOSERINE]
- EC50 [1]: 1 µM

SMILES: N[C@@]1(C(=O)O)CCC(P(=O)(O)O)C1 (single isomer, unassigned)
- EC50 [1]: 27 µM
